According to ChEMBL document CHEMBL1142205 (Antimicrob Agents Chemother, 2007):
Active and inactive are the calls of the source. The rule behind the calls is not given here.

Tests used:
[1] = tested on: Plasmodium falciparum; test: Increase in intracellular reactive oxygen species in Plasmodium falciparum at 50 uM; assay type: functional, organism-based
How it was run: (§1)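 Parasitized cells preloaded with 50 μM DCFH-DA, 37°C, 30 min, washed, then exposed to drug for 4 h, alone or with mannitol (50 μM) or ascorbic acid plus reduced glutathione (1 mM each). Flow cytometry at ex 485/em 535 nm; ROS taken as mean fluorescence intensity. SD from three experiments.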

[2] = tested on: Plasmodium falciparum; test: Restoration of nuclear GCN5 activity in Plasmodium falciparum at 50 uM in presence of 5000 units/ml catalase
[3] = tested on: Plasmodium falciparum; test: Restoration of nuclear GCN5 activity in Plasmodium falciparum at 50 uM in presence of 400 units/ml superoxide dismutase
[4] = tested on: Plasmodium falciparum; test: Inhibition of Plasmodium falciparum 3D7 recombinant GCN5 by HAT assay at 100 uM
How it was run: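 Recombinant PfGCN5 HAT domain (30 ng) with 1 μg bovine core histones preincubated ± drug in HAT buffer, 30°C, 10 min, then 0.1 μCi [3H]acetyl-CoA for 10 min. Half spotted on P-81 filters, washed at pH 9.2, scintillation counted; half resolved by SDS-PAGE/fluorography. DMSO solvent control; triplicates.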

[5] = tested on: Plasmodium falciparum; test: Increase of Plasmodium falciparum 3D7 nuclear DNA damage by real-time PCR analysis; assay type: functional
How it was run: (§2)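 3D7 early trophozoites at 5% parasitemia and 5% hematocrit exposed to drug or DMSO for 6 h at 37°C. Genomic DNA by proteinase K/phenol-chloroform, quantified by dot blot; SYBR green real-time PCR on 1 ng DNA. Lesions derived from CT shift relative to control, control amplification efficiency set at 1.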

[6] = tested on: Plasmodium falciparum; test: Pro-oxidant activity in Plasmodium falciparum as increased ROS; assay type: functional, organism-based; how it was run: as §1
[7] = tested on: Plasmodium falciparum; test: Growth restoration of Plasmodium falciparum at 50 uM with 300 uM mannitol; assay type: functional, organism-based
How it was run: (§3)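 Maturation assay: synchronized ring-stage parasites in 24-well plates with 50 μM drug and increasing mannitol concentrations. When control schizonts matured, schizonts per 5,000 red cells counted in each well.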

[8] = tested on: Plasmodium falciparum; test: Activity of GCN5 in Plasmodium falciparum assessed as increase in acetylation of H3-K9 and H3-K14 at 20 uM in presence of mannitol
How it was run: (§4)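 Unsynchronized 3D7 cultures exposed to 20 μM drug for 4 or 12 h (aliquots treated from 0 or 8 h, all harvested at 12 h), with or without 300 μM mannitol. Histones acid-extracted, equal amounts run on SDS-PAGE and immunoblotted with acetylation site-specific antibodies; anti-H4 as loading control.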

[9] = tested on: Plasmodium falciparum; test: Growth restoration of Plasmodium falciparum at 50 uM with 400 uM mannitol; assay type: functional, organism-based; how it was run: as §3
[10] = tested on: Plasmodium falciparum; test: (§5) Antimalarial activity against chloroquine-susceptible Plasmodium falciparum D10; assay type: functional, organism-based
How it was run: (§6)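 Asexual P. falciparum cultured in human O+ erythrocytes at 37°C under 5% CO2/3% O2 and sorbitol-synchronised. Ring stages were set at 1% parasitemia and 5% hematocrit in low-hypoxanthine medium, in triplicate. […] Uninfected-RBC counts were subtracted and IC50/IC90 taken by linear regression with 95% CI.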

[11] = tested on: Plasmodium falciparum; test: Decreased reactive oxygen species in Plasmodium falciparum with 50 uM mannitol; assay type: functional, organism-based; how it was run: as §1
[12] = tested on: Plasmodium falciparum; test: Growth inhibition of chloroquine-resistant Plasmodium falciparum 7G8 at 5 uM; assay type: functional, organism-based
How it was run: (§7)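 Sorbitol-synchronised ring-stage parasites were seeded at 0.5% parasitemia and 5% hematocrit in 24-well plates. […] Parasitemia was counted daily for 4 days on Giemsa-stained smears, as means of three replicate samples.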

[13] = tested on: Plasmodium falciparum; test: Antimalarial activity against chloroquine-resistant Plasmodium falciparum Dd2; assay type: functional, organism-based; how it was run: as §6
[14] = tested on: Plasmodium falciparum; test: Growth arrest of Plasmodium falciparum at 50 uM; assay type: functional, organism-based; how it was run: as §3
[15] = tested on: Plasmodium falciparum; test: Growth inhibition of chloroquine-susceptible Plasmodium falciparum 3D7 at 20 uM; assay type: functional, organism-based
How it was run: (§8)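 Strain 3D7, sorbitol-synchronized rings, seeded at 0.5% parasitemia, 5% hematocrit in O+ erythrocytes, RPMI/Albumax medium, 37°C, 5% CO2/3% O2. Continuous exposure to 5 or 20 μM (or none); parasitemia counted daily for 4 days on Giemsa smears, three replicates per point.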

[16] = tested on: Plasmodium falciparum; test: Growth inhibition of chloroquine-resistant Plasmodium falciparum 7G8 at 20 uM; assay type: functional, organism-based; how it was run: as §7
[17] = tested on: Plasmodium falciparum; test: Restoration of nuclear GCN5 activity in Plasmodium falciparum at 50 uM in presence of 300 uM mannitol
[18] = tested on: Plasmodium falciparum; test: Growth inhibition of chloroquine-susceptible Plasmodium falciparum 3D7 at 5 uM; assay type: functional, organism-based; how it was run: as §8
[19] = tested on: Plasmodium falciparum; test: Antimalarial activity against chloroquine-resistant Plasmodium falciparum 7G8; assay type: functional, organism-based; how it was run: as §6
[20] = tested on: Plasmodium falciparum; test: Inhibition of GCN5 in Plasmodium falciparum assessed as hyperacetylation of H3-K9 and H3-K14 at 20 uM after 12 hrs; conditions: 3D7, in the assay text read “hypoacetylation” for “hyperacetylation”; how it was run: as §4
[21] = tested on: Plasmodium falciparum; test: Decreased reactive oxygen species in Plasmodium falciparum with 1 mM ascorbic acid and 1 mM reduced glutathione; assay type: functional, organism-based; how it was run: as §1
[22] = tested on: Plasmodium falciparum; test: Inhibition of nuclear GCN5 in Plasmodium falciparum after 8 hrs by liquid HAT assay at 25 to 100 uM
[23] = tested on: Plasmodium falciparum; test: as §5; assay type: functional, organism-based; how it was run: as §6; remark: listed apart in the source
[24] = tested on: Plasmodium falciparum; test: Increased DNA damage in Plasmodium falciparum after 12 hrs in TUNEL assay; assay type: functional, organism-based
How it was run: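 Ring-stage parasites exposed to 20 or 50 μM for 12 h, with or without 400 μM mannitol. Percoll-purified, fixed on poly-L-lysine slides, TUNEL with fluorescein-dUTP, propidium iodide counterstain. 300 cells scored per treatment for percent labeled; triplicate samples.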

[25] = tested on: Plasmodium falciparum; test: Increased intracellular reactive oxygen species in Plasmodium falciparum at 1 uM; assay type: functional, organism-based; how it was run: as §1
[26] = tested on: Plasmodium falciparum; test: Increase of Plasmodium falciparum 3D7 mitochondrial DNA damage by real-time PCR analysis; assay type: functional; how it was run: as §2

What does the source list for `COc1cc(/C=C/C(=O)CC(=O)/C=C/c2ccc(O)c(OC)c2)ccc1O` [CURCUMIN]?
Activity [1]: Active; Activity [2]: Active; Activity [3]: Active; inhibition [4]: 95%; Activity [5]: Active; Activity [6]: Dose-dependent effect; Activity [7]: Active; Activity [8]: Active; Activity [9]: Active; IC50 [10]: 22.9 µM; IC90 [10]: 41.3 µM; Activity [11]: Active; Activity [12]: Active; IC50 [13]: 27.4 µM; IC90 [13]: 49.4 µM; Activity [14]: Active; Activity [15]: Active; Activity [16]: Active; Activity [17]: Active; Activity [18]: Active; IC50 [19]: 29.6 µM; IC90 [19]: 53.3 µM; Activity [20]: Active; Activity [21]: Active; Activity [22]: Active; IC50 [23]: 22.9 µM; IC90 [23]: 41.3 µM; Activity [24]: Active; Activity [25]: Active; Activity [26]: Active
